We go through 22 molecules from ChEMBL document CHEMBL4627283, “Discovery and optimization of 4-oxo-2-thioxo-thiazolidinones as NOD-like receptor (NLR) family, pyrin domain-containing protein 3 (NLRP3) inhibitors” (Bioorg Med Chem Lett, 2020).

SMILES strings stand for the structures. Bounds are passed on as bounds.

As a reminder, the IC50 is the point on the concentration scale where inhibition reaches its midpoint. The term inhibition denotes the drop in the measured response relative to a control, in per cent. By half-life is commonly meant the time needed for the level to fall by half in the phase considered.

The target of data set [1] is T1, NACHT, LRR and PYD domains-containing protein 3 (Homo sapiens, UniProt Q96P20). Put plainly: Inhibition of NLRP3 inflammasome (unknown origin) activation in LPS-primed bone marrow derived macrophage cells assessed as effect on IL-1beta production in presence of nigericin by ELISA. Summed up:
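BMDMs pretreated with varied doses of compound, then LPS-primed and stimulated with nigericin; IL-1β in supernatant by ELISA, normalized to DMSO-treated control; IC50 given as mean ± SD.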
(An ELISA detects its analyte on a solid surface through an enzyme-linked reagent.)

The target of data set [2] is T1, NACHT, LRR and PYD domains-containing protein 3. The experiment in a line: Inhibition of NLRP3 inflammasome (unknown origin) activation in LPS-primed bone marrow derived macrophage cells at 10 uM in presence of mono sodium urate relative to control.
Data set [3] deals with Cystic fibrosis transmembrane conductance regulator (Homo sapiens) (UniProt P13569). Put plainly: Inhibition of CFTR in human HT-29 cells assessed as effect on intracellular chloride efflux at 20 uM relative to control. Type of data set: cell-based.
A short description of data set [4]: Half life in human liver microsomes in presence of NADPH. The format is ADME, Microsome. Summed up: (§1)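 Stability in human and mouse liver microsomes incubated with an NADPH regenerating system; half-life (min) and hepatic clearance (mL/min/kg) determined.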
(Liver microsomes are a subcellular fraction often used to study metabolism.)

A short description of data set [5]: Clearance in human liver microsomes in presence of NADPH. Type of data set: ADME, Microsome. Summed up:
as §1

Data set [6] in a line: Half life in mouse liver microsomes in presence of NADPH. The format is ADME, Microsome. The essentials: as §1
Data set [7] in a line: Clearance in mouse liver microsomes in presence of NADPH. The format is ADME, Microsome. The essentials:
as §1

The species named for the next data set is Homo sapiens. The experiment in a line: Selectivity index, ratio of inhibition of NLRP3 inflammasome (unknown origin) activation in bone marrow derived macrophage cells at 10 uM to inhibition of CFTR in human HT-29 cells at 20 uM. Type of data set: cell-based. The essentials:
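Selectivity index: % NLRP3 inhibition in BMDMs at 10 μM divided by % CFTR inhibition in HT29 cells at 20 μM.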

Data set [8] has as its target T1, NACHT, LRR and PYD domains-containing protein 3. The experiment in a line: Inhibition of NLRP3 inflammasome (unknown origin) assessed as suppression of mono sodium urate-induced caspase 1 activation by immunoblot analysis. The essentials: (§2)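 LPS-primed BMDMs treated with graded doses of test compound, then stimulated with MSU; IL-1β and cleaved caspase-1 (p20) in culture supernatants detected by immunoblot.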

Data set [9] has the same target. The experiment in a line: Inhibition of NLRP3 inflammasome (unknown origin) assessed as suppression of mono sodium urate-induced IL-1beta level by immunoblot analysis. The essentials: as §2
In general terms: Immunoblotting shows a protein as a band on a membrane.

T1 sequence (Q96P20 whole entry, the tested form may be a part): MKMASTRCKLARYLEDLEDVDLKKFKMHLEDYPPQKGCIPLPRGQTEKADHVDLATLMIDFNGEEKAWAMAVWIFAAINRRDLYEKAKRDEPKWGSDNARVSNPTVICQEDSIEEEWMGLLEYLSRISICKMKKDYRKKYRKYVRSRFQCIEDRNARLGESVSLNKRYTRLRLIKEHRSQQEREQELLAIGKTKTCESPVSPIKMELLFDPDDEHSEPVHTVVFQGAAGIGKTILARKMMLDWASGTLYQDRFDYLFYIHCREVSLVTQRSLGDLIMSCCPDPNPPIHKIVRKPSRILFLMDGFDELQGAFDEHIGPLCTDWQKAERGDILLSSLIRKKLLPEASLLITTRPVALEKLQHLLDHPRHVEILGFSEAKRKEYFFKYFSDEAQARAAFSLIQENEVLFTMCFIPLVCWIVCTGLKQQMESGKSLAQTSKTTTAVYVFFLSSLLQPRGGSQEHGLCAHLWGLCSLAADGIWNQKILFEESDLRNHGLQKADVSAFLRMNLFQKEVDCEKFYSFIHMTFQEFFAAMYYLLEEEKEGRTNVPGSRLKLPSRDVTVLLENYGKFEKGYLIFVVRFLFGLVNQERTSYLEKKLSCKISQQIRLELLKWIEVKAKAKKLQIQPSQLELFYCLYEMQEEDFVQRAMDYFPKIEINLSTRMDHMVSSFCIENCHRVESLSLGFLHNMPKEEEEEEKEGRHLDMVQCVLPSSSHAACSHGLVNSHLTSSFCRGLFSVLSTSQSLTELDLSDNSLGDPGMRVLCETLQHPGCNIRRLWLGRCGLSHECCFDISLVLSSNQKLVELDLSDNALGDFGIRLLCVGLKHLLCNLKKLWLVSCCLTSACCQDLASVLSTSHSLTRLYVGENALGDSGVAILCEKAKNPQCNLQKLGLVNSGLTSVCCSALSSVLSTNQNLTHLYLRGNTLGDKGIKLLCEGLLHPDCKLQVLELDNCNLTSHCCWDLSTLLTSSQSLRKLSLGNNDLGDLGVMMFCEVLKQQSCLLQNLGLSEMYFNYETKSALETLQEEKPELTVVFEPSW
Cystic fibrosis transmembrane conductance regulator (Homo sapiens), sequence (P13569 whole entry, looked up): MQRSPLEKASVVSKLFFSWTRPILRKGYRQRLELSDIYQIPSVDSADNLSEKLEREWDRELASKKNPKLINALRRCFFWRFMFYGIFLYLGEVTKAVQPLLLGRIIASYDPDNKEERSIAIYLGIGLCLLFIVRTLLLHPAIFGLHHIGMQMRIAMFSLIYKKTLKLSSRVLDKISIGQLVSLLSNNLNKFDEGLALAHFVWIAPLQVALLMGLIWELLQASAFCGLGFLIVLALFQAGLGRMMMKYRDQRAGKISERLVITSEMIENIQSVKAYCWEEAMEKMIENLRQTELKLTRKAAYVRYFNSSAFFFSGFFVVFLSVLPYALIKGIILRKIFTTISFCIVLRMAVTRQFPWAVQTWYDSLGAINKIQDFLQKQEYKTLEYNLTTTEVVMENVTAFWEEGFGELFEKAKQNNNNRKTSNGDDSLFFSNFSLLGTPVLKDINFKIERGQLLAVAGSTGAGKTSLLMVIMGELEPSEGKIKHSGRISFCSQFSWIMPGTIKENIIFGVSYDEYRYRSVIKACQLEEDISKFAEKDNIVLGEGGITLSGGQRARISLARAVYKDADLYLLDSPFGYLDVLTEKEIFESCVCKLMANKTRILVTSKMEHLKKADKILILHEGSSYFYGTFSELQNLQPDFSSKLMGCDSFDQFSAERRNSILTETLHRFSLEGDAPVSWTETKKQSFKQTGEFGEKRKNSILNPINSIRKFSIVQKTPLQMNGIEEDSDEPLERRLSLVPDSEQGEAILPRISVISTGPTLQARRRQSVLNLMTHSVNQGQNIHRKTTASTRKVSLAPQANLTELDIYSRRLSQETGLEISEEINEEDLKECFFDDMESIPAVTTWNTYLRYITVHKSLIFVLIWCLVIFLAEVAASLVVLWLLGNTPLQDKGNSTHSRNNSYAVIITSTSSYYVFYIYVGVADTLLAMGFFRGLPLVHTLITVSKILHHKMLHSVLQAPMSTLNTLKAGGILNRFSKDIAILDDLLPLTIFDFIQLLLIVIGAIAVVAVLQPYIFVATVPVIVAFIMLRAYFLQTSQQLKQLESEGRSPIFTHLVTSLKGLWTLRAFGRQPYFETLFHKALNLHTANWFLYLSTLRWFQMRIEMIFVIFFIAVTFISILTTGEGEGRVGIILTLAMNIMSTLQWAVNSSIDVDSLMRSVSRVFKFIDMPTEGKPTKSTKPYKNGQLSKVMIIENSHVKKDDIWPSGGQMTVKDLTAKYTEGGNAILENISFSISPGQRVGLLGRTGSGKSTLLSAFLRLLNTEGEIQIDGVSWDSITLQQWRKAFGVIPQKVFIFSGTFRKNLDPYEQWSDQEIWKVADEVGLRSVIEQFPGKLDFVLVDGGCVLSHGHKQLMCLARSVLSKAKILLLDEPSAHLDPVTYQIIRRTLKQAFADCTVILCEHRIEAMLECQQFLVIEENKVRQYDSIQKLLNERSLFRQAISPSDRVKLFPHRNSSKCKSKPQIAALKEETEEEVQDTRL

For `O=C(O)c1ccc(/C=C2\SC(=S)N(CCCc3cccc(C(F)(F)F)c3)C2=O)cc1`, the IC50 in data set [1] is 4.32 µM. Besides, in [2], the inhibition was determined as 68%.

For the molecule `O=C1/C(=C/c2ccc(-c3nnn[nH]3)cc2)SC(=S)N1CCCc1cccc(C(F)(F)F)c1`, the IC50 in data set [1] turned out to be 4.85 µM. Besides, the figures for the inhibition in [2] and in [3] were 72% and > 10%, respectively.

As for `CC(C)NCC(O)COc1cccc2ccccc12` (stereo unspecified) [PROPRANOLOL], the values for the half-life in data set [4] and in [6] were 15.6 min and 1.7 min, respectively. The CLhep predicted in data set [5] was 15.3 mL/min/kg; in data set [7], 86.6 mL/min/kg.

Take `O=C(O)c1ccc(/C=C2\SC(=S)N(Cc3ccc(-c4ccccc4)cc3)C2=O)cc1`: the IC50 in data set [1] is 7.63 µM. Also, the inhibition in data set [2] amounted to 73%; in [3], 11%.

On to `O=C1S/C(=C\c2ccc(-c3nnn[nH]3)cc2)C(=O)N1Cc1cccc(C(F)(F)F)c1`, for which the half-maximal inhibitory concentration (IC50) in data set [1] amounted to 5.61 µM. The inhibition in data set [2] is 63%; in data set [3], > 10%.

For `O=C(O)c1ccc(/C=C2\SC(=S)N(Cc3cccnc3)C2=O)cc1`, the IC50 in data set [1] turned out to be 6.27 µM. Also, the inhibition in data set [2] was 63%; in data set [3], > 10%.

In the case of `O=C1/C(=C/c2ccc(-c3nnn[nH]3)cc2)SC(=S)N1CCc1cccc(C(F)(F)F)c1`, in data set [1], the half-maximal inhibitory concentration (IC50) is 6.5 µM. In addition, the inhibition in data set [2] was 67%.

For the molecule `CN1CCN(C(=O)c2ccc(/C=C3\SC(=S)N(c4cccc([N+](=O)[O-])c4)C3=O)cc2)CC1`, the half-life in data set [4] was 13.8 min; in [6] it was 1.8 min. Also, the IC50 in [1] was 2.98 µM. For the same molecule, the CLhep predicted in [5] was 15.8 mL/min/kg; in data set [7] it was 86.5 mL/min/kg. Also, the inhibition is 81% in [2] and 66% in data set [3]. Moreover, in the data set filed under Homo sapiens, the Selectivity Index stood at 1.23.

Turning to `O=C(c1ccc(/C=C2\SC(=S)N(c3cccc(OC(F)(F)F)c3)C2=O)cc1)N1CCOCC1`, the half-life was determined as 187 min in data set [4] and 23.9 min in data set [6]. Moreover, in data set [1], the IC50 came to 3.18 µM. For the same molecule, the CLhep predicted in data set [5] is 3.9 mL/min/kg; in data set [7] it was 58.1 mL/min/kg. For the same molecule, the inhibition stood at 75% in data set [2] and 68% in data set [3]. Further, in the data set listed under Homo sapiens, the Selectivity Index was determined as 1.1.

As for `O=C(O)c1ccc(/C=C2\SC(=O)N(Cc3cccc(C(F)(F)F)c3)C2=O)cc1`, the IC50 in [1] amounted to 5.96 µM. Besides, the inhibition in [2] turned out to be 67%; in [3], 23%.

Take `O=C(Nc1ccccc1)c1ccc(/C=C2\SC(=S)N(c3cccc(C(F)(F)F)c3)C2=O)cc1`: in [1], the concentration for half-maximal inhibition (IC50) is > 10 µM. In addition, the inhibition in [2] was determined as 32%; in [3] it was 27%. The Selectivity Index in the data set filed under Homo sapiens amounted to 1.19.

Turning to `O=C(O)c1ccc(/C=C2\SC(=S)N(Cc3cccc(F)c3)C2=O)cc1`, the IC50 in data set [1] was 3.52 µM. The inhibition in [2] is 63%; in [3], > 10%.

For the molecule `O=C(O)c1ccc(/C=C2\SC(=S)N(CCc3cccc(C(F)(F)F)c3)C2=O)cc1`, the IC50 in [1] amounted to 5.91 µM. Further, the figures for the inhibition in data set [2] and in data set [3] were 74% and > 10%, respectively.

On to `CN1CCN(C(=O)c2ccc(/C=C3\SC(=S)N(c4cccc(OC(F)(F)F)c4)C3=O)cc2)CC1`, for which the values for the half-life in [4] and in data set [6] were 27.1 min and 3.7 min, respectively. For the same molecule, the IC50 in data set [1] came to 2.57 µM. Moreover, the results for the CLhep predicted in data set [5] and in data set [7] were 12.8 mL/min/kg and 83 mL/min/kg, respectively. In addition, the inhibition came to 76% in data set [2] and 69% in [3]. The Selectivity Index in the data set filed under Homo sapiens is 1.1.

In the case of `CN1CCN(C(=O)c2ccc(/C=C3\SC(=S)N(c4cccc(C(F)(F)F)c4)C3=O)cc2)CC1`, the half-life in data set [4] came out at 15.6 min; in [6], 1.7 min. The IC50 in data set [1] stood at 2.69 µM. For the same molecule, the CLhep predicted was 15.3 mL/min/kg in data set [5] and 86.6 mL/min/kg in [7]. Besides, the inhibition in [2] amounted to 81%; in data set [3] it was 77%. For the same molecule, the Selectivity Index in the data set filed under Homo sapiens worked out at 1.05.

In the case of `C[C@]12CC[C@H]3[C@@H](CCC4=CC(=O)CC[C@@]43C)[C@@H]1CC[C@@H]2O` [TESTOSTERONE], the half-life in [4] came to 277 min. For the same molecule, in data set [5], the CLhep predicted was 2.8 mL/min/kg.

In the case of `O=C(O)c1ccc(/C=C2\SC(=S)N(Cc3cccc(OC(F)(F)F)c3)C2=O)cc1`, in data set [1], the IC50 was > 10 µM. Moreover, the values for the inhibition in data set [2] and in data set [3] were 29% and 12%, respectively.

For the molecule `O=C(c1ccc(/C=C2\SC(=S)N(c3cccc(C(F)(F)F)c3)C2=O)cc1)N1CCOCC1`, the half-life in [4] and in [6] was > 145 min in each case. Besides, the IC50 in data set [1] stood at 2.74 µM. For the same molecule, the figures for the CLhep predicted in data set [5] and in [7] were < 4.7 mL/min/kg and < 20.7 mL/min/kg, respectively. The results for the inhibition in data set [2] and in data set [3] were 81% and 74%, respectively. In addition, the Selectivity Index in the data set filed under Homo sapiens worked out at 1.09.

Consider `O=C(O)c1ccc(/C=C2\SC(=S)N(c3cccc(C(F)(F)F)c3)C2=O)cc1`, for which the inhibition result in [8] was “Dose-dependent effect”; in [2], 71%; in data set [9], “Dose-dependent effect”; in data set [3], 86%. In addition, the figures for the half-life in data set [4] and in data set [6] were 277 min and 12.6 min, respectively. For the same molecule, in data set [1], the half-maximal inhibitory concentration (IC50) is 6.39 µM. Also, the results for the CLhep predicted in [5] and in [7] were 2.8 mL/min/kg and 69.8 mL/min/kg, respectively. For the same molecule, the Selectivity Index in the data set listed under Homo sapiens turned out to be 0.83.

With `CN1CCN(C(=O)c2ccc(/C=C3\SC(=S)N(Cc4cccc(C(F)(F)F)c4)C3=O)cc2)CC1`, in [1], the IC50 is > 10 µM. Also, the inhibition is 35% in [2] and 10% in [3].

In the case of `O=C(c1ccc(/C=C2\SC(=S)N(c3cccc(C(F)(F)F)c3)C2=O)cc1)N1CCC(O)CC1`, the results for the half-life in [4] and in data set [6] were 44.1 min and 4 min, respectively. Also, the IC50 in [1] stood at 2.44 µM. Moreover, the CLhep predicted in [5] is 10.3 mL/min/kg; in [7] it was 82.4 mL/min/kg. Besides, the inhibition stood at 80% in [2] and 72% in data set [3]. Further, the Selectivity Index in the data set listed under Homo sapiens came to 1.11.

For the molecule `O=C1/C(=C/c2ccc(-c3nnn[nH]3)cc2)SC(=S)N1Cc1cccc(C(F)(F)F)c1`, the IC50 in [1] is 5.58 µM. The inhibition in [2] stood at 67%.
